Assay outcomes: PubChem, several laboratories
KCNQ1 block: inhibitors of human KCNQ1 channel, primary screen, cell-based, thallium flux, high-throughput; CHO-K1 KCNQ1, FluxOR thallium flux fluorescence; hits give high values; B-score at 10 µM; hit rate 1.3% among 310,000;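 active = compounds whose thallium flux B-score, printed positive for inhibition, exceeds three library SD while starting fluorescence stays within three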;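 note: channel opened by potassium depolarization with thallium stimulus after 20 min compound exposure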
Target sequence (P51787 whole entry, looked up): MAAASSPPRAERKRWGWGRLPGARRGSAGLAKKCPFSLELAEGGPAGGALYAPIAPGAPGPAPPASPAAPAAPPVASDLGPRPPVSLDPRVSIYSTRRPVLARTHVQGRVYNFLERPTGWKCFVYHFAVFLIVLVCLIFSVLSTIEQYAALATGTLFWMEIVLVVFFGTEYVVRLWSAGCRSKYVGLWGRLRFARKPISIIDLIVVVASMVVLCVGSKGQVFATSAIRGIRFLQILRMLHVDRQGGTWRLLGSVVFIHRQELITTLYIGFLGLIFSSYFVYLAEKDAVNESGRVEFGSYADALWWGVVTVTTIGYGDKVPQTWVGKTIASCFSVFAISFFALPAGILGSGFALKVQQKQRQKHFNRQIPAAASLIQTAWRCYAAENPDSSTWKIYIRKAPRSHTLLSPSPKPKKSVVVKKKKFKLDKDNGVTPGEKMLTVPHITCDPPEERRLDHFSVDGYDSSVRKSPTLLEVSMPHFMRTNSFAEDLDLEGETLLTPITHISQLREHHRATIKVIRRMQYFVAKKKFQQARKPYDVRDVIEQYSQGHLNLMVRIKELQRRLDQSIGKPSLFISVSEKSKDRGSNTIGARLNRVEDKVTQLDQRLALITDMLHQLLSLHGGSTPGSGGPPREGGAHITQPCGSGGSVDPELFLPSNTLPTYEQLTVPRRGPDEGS
PHOSPHO1 block: PubChem AID 1565. Phosphoethanolamine/phosphocholine phosphatase (Homo sapiens), Q8TCT1. recombinant PHOSPHO1, absorbance phosphatase assay. inhibition, % at 13.3 µM. hit rate 1.1% among 290,000; in the data active = inhibition above about 60%
KCNK3 block: human KCNK3 channel inhibitors, primary screen, CHO cells, FluxOR thallium flux, B-score; hit rate 0.84% among 340,000; FluxOR fluorescence; hits give low values; Potassium channel subfamily K member 3 (Homo sapiens), O14649; B-score at 10 µM;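 active = B-score under library mean minus 4 SD, starting fluorescence ratio at most library mean plus 5 SD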;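 note: more negative B-score means stronger inhibition of thallium flux through KCNK3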
KCNQ1 act: potentiators or activators of KCNQ1 channel, primary screen, cell-based, thallium flux, high-throughput. Potassium voltage-gated channel subfamily KQT member 1 (Homo sapiens), P51787. CHO-K1 KCNQ1, thallium flux FluxOR fluorescence; hits give high values. B-score at 10 µM. hit rate 0.35% among 310,000;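 active = fluorescence ratio B-score, a plate-corrected score, at least three library SD, with initial intensity B-score within 5 SD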
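Doses: Single concentration per compound, DMSO matched to controls | Test system: KCNQ1-transfected CHO-K1 cells | Timing: 90 min dye loading and 20 min compound exposure, both at room temperature | Measured by: Kinetic FluxOR thallium fluorescence, 10-s 1-Hz baseline, 110-s post-stimulus read | Medium: Assay buffer with matched DMSO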
KCNK9 block: KCNK9 potassium channel inhibitors, primary screen, HEK293 cells, thallium flux; Potassium channel subfamily K member 9 (Homo sapiens), Q9NPC2; FluxOR thallium flux fluorescence; hits give low values; B-score at 10 µM; hit rate 1.2% among 310,000; AID 488922, 2010;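 active = ratio B-score over 3 SD below the library mean, with starting fluorescence within 5 SD of its mean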;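 note: negative B-score means less thallium flux so channel inhibition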
hERG protect: hERG rescue from dofetilide block, primary screen, cell-based, CHO-hERG, FluxOR thallium flux, dofetilide IC70; AID 1511, 2009; dofetilide IC70 present; Voltage-gated inwardly rectifying potassium channel KCNH2 (Homo sapiens), Q12809; activation (rescue from dofetilide block), less the hit threshold, % at 10 µM; hit rate 0.51% among 310,000;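 active = activation above the mean of controls blocked by dofetilide plus 5 SD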;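 note: thallium influx through hERG after potassium depolarization seen as dye fluorescence rise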
KCNK9 block conf: KCNK9 potassium channel inhibitors, confirmation, HEK293 cells, thallium flux, duplicate; shares compounds with KCNK9 block; FluxOR thallium flux fluorescence; inhibition, % at 10 µM; hit rate 43% among 4,900; AID 492992, 2010;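 active = thallium signal inhibited by more than 5 SD of the compound-free buffer control wells, on both duplicate plates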;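 note: 0% = assay buffer control wells without compound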
Kir2-1 spec: mouse Kir2.1 channel inhibition, confirmation, selectivity assay for KCNK9 modulator project, cell-based, HEK293, thallium flux; shares compounds with KCNK9 block; Kir2.1 cells, FluxOR thallium flux fluorescence; inhibition, % at 10 µM; hit rate 4% among 4,900; AID 492993, 2010;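 active = thallium signal drop more than 5 SD beyond the mean of the no-compound control wells, seen in both duplicate plates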;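 note: signal is fluorescence rise after thallium addition divided by baseline fluorescence; plate controls were assay buffer only for no effect and full block by chlorpromazine control for full effect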
KCNK9 uninduced: thallium flux in non-induced HEK293 cells, confirmation, counter-screen for KCNK9 inhibitor project, cell-based, second counter screen, non-induced KCNK9-HEK293 | shares compounds with KCNK9 block | FluxOR thallium flux | hit rate 40% among 4,900 | inhibition, % at 10 µM;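 active = thallium signal drop beyond 5 SD of the untreated control mean, on both duplicate plates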;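 note: plate controls were buffer only IC0 wells for no effect and SID17386958 at its maximal inhibitory level for full effect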
Active calls of the source: *; i = inactive; nt = no result given. A selection: hits, their analogues and other compounds. The true share with any hit is near 4%.

SMILES	KCNQ1 block	PHOSPHO1 block	KCNK3 block	KCNQ1 act	KCNK9 block	hERG protect	KCNK9 block conf	Kir2-1 spec	KCNK9 uninduced
C[C@@H]1NCCc2cc(O)c(O)cc21	nt	nt	i	nt	nt	nt	nt	nt	nt
COC(=O)C1=C(c2ccc(S(C)(=O)=O)cc2)C[C@@H]2CC[C@H]1N2C(=O)NC1CC1	i	nt	i	i	i	-3.9	nt	nt	nt
C[N+](C)(C)CC(=O)Nc1ccc(Cl)cc1C(=O)c1ccccc1	i	2.2	i	i	i	-13.3	nt	nt	nt
COC(=O)C1=C(c2cc3ccccc3s2)C[C@@H]2CC[C@H]1N2C(=O)N1CCC(C)CC1	i	nt	i	i	i	-10.9	i	i	i
Cc1ccc(N2C(=O)NC(=O)/C(=C\c3cnc(-c4ccccc4)nc3)C2=O)cc1	i	-42.8	i	i	i	-7.6	nt	nt	nt
COc1cccc(C(=O)C2CCCN(Cc3ccc4nonc4c3)C2)c1 (stereo not given)	i	-10.2	i	i	i	-7.7	i	i	i
COc1ccc(CN2CCCC(C(=O)c3ccc(Cl)cc3)C2)c(OC)c1 (stereo not given)	i	19.3	i	i	i	-12.0	i	i	i
CCC(=O)N1N=C2C3CCN(CC3)C2C1c1ccc(C)cc1 (stereo not given)	i	3.7	i	i	i	-6.3	nt	nt	nt
CCCCCCn1c(=O)c(C(=O)Nc2c(C)n(C)n(-c3ccccc3)c2=O)c(O)c2ccccc21	i	29.8	i	i	i	-18.2	i	i	i
Cc1cccc(C2=NCC(=O)N(CC(=O)NCc3ccco3)c3sc4c(c32)CCCC4)c1	i	-10.2	i	i	-11*	-6.7	41.0%*	i	30.5%*
Cc1cccc(C(=O)Nc2ccc(Cl)cc2C(=O)c2ccccc2)c1	i	39.3	i	i	-8.44*	-10.0	32.5%*	i	31.0%*
O=C(CCc1nnc2ccc(NCc3ccccc3)nn12)N1CCC2(CC1)OCCO2	i	6.9	i	i	i	-9.5	nt	nt	nt
O=C(COc1ccccc1Cl)N1CCCC(N2CCN(c3ccc(F)cc3)CC2)C1 (stereo not given)	i	38.5	i	i	i	-15.3	i	i	i
Cc1cccc(CN2CCN(c3ccc(Cl)cc3)CC2)c1	i	5.6	i	i	i	-21.0	i	i	i
COc1ccccc1CN1CCN(C(=O)COc2ccc3ccccc3c2)CC1	i	34.4	i	i	i	-5.0	i	33.0%*	i
COC(=O)C1=C(c2cc3ccccc3s2)C[C@@H]2CC[C@H]1N2C(=O)NC1CC1	i	nt	i	i	i	-6.1	nt	nt	nt
Cc1nn(Cc2ccccc2Cl)c(Cl)c1C(=O)OCC(=O)NC(=O)NC1CCCCC1	i	-11.3	i	i	i	-7.5	i	i	i
O=C(c1cc(F)ccc1F)C1CCCN(Cc2ccc3nonc3c2)C1 (stereo not given)	i	27.9	i	i	i	-4.8	i	i	i
O=C(O)c1cccc2c1NC(c1cccc([N+](=O)[O-])c1)C1CC(Sc3ccccc3[N+](=O)[O-])C(Cl)C21 (stereo not given)	i	32.3	i	16*	i	-3.1	i	i	i
COc1ccccc1N1CCN(CCc2c[nH]c3cc4c(cc23)OCO4)CC1	nt	nt	i	nt	nt	nt	nt	nt	nt
O=C(C[N+]12CCC(CC1)C(O)C2)c1ccc(Br)cc1 (stereo not given)	i	43.7	i	i	i	-5.4	nt	nt	nt
C[C@]12CCC3C(CC[C@H]4C[C@@H](O)CC[C@]34C)C1C/C(=N/O)[C@@H]2O (stereo not given in full)	nt	nt	i	nt	nt	nt	nt	nt	nt
COc1cc(OC)c(OC)cc1CNCCc1ccc(F)cc1	i	8.8	i	i	i	-3.2	nt	nt	nt
O=C(c1ccc2c(c1)N(Cc1ccc(F)cc1)CCS2)N1CCC2(CC1)OCCO2	i	11.9	i	i	i	-9.9	i	i	i
Brc1cc2c(cc1CN1CCN(c3ccccc3)CC1)OCCO2	i	-17.0	i	i	i	-3.8	i	i	i
SMILES	KCNQ1 block	PHOSPHO1 block	KCNK3 block	KCNQ1 act	KCNK9 block	hERG protect	KCNK9 block conf	Kir2-1 spec	KCNK9 uninduced
CCOc1ccc(-c2c(C)n(-c3ccc(OCC)cc3)c3[n+]2CCCCC3)cc1	9*	32.7	i	i	-10.4*	-17.8	43.5%*	33.0%*	i
N#C/C(=C(/O)c1ccc(S(=O)(=O)N(CCCl)CCCl)cc1)c1nc2ccccc2[nH]1	i	29.8	i	i	i	-11.4	nt	nt	nt
COc1cccc(C(=O)C2CCCN(Cc3cccc4c3OCO4)C2)c1 (stereo not given)	i	56.0	i	i	i	-7.3	i	i	i
COc1ccc(CN2CCCC(C(=O)c3cccc(Cl)c3)C2)cc1 (stereo not given)	i	24.7	i	i	i	-9.3	i	31.5%*	i
O=C(CF)NC(NC(=S)Nc1cccc([N+](=O)[O-])c1)C(Cl)(Cl)Cl (stereo not given)	6*	-9.9	i	i	i	-15.0	nt	nt	nt
O=C(c1ccccc1)C(Cc1ccccc1)N1CCOCC1 (stereo not given)	nt	nt	i	nt	nt	nt	nt	nt	nt
Nc1ncc([N+](=O)[O-])s1	nt	nt	i	nt	nt	nt	nt	nt	nt
O=C(Nc1nccs1)c1c(O)c2c(n(Cc3ccco3)c1=O)CCCC2	6*	-7.6	i	i	-8.19*	-6.8	43.5%*	i	35.5%*
CSc1ncc(CN2CCCC(C(=O)c3cccc(Cl)c3)C2)cn1 (stereo not given)	i	43.6	i	i	i	-1.8	i	i	i
C=CCN1CCC2(C)c3cc(O)ccc3CC1C2C (stereo not given)	i	nt	i	i	i	-4.9	nt	nt	nt
